The list is not random: actives were taken first. Their share in the collection is about 2.4%.
NPY-Y1 antag – blocks the human neuropeptide Y Y1 receptor | P25929 | AID 1040 | HEK293-CNG Y1 cells, membrane potential fluorescence; NPY at EC95, then isoproterenol | inhibition, % at 3.6 µM | actives 1% (n = 200,000);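 active = inhibition above the campaign mean inhibition of all tested compounds plus 3 SD, cut at about 20% in these data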
Target sequence (P25929 whole entry, looked up): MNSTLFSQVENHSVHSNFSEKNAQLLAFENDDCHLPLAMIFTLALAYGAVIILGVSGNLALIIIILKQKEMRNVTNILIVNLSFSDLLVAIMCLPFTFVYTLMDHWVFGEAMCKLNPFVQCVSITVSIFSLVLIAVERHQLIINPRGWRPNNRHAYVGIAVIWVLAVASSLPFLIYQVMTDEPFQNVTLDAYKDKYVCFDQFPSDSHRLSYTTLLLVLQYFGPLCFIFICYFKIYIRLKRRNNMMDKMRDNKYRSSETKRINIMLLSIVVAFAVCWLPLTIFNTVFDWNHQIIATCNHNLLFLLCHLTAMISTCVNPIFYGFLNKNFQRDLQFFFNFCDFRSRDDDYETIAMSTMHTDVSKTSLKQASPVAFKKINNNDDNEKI
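Test system: HEK293 cells co-expressing NPY Y1 receptor and cyclic-nucleotide gated channel; Also added: NPY (25 nM), isoproterenol (1 µM), Ro 20-1724 (25 µM); Compound dosing: one concentration, 3.6 µM, in 0.4% DMSO; Timing: dye 3 h, compound 60 min room temperature, stimulation 45 min; Technique: Membrane-potential fluorescent dye readout.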
S1P4 agonist – activates the human S1P4 receptor; O95977; S1P4-expressing cell line, agonist reporter assay; activation, % at 4.98 µM; actives 0.35% (n = 220,000); AID 1509; in the data active = activation above about 11%
NPY-Y1 PAM-ag – human NPY-Y1 potentiation or agonism, primary screen | P25929 | NPY-Y1 expressing cells, potentiator/agonist activation | activation, % at 3.6 µM | actives 0.37% (n = 220,000) | AID 1304; in the data active = activation above about 33%, passing the limit was not always enough;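 also: cells stimulated with NPY at EC10 then isoproterenol at EC100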
NPY-Y2 PAM-ag – human NPY-Y2 potentiation or agonism, primary screen; actives 0.45% (n = 220,000); cells expressing NPY-Y2, potentiator/agonist read-out; activation, % at 3.6 µM; AID 1359; in the data active = activation above about 27%;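 also: cells stimulated with NPY near EC25 plus isoproterenol at EC100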
S1P4 antag – human S1P4 receptor antagonism; O95977; S1P4-expressing cells, antagonist mode, reporter read-out; inhibition, % at 4.98 µM; actives 0.26% (n = 220,000); AID 1510; in the data active = inhibition above about 29%
NPY Y2 blocker – blocks the human neuropeptide Y Y2 receptor; P49146; NPY-Y2 expressing cells, antagonist mode; inhibition, % at 2.7 µM; actives 0.99% (n = 140,000); in the data active = inhibition above about 17%
NPY1 antag ctr – human NPY-Y1 antagonism in NPY-Y2 counter-screen; actives 19% (n = 710); inhibition, % at 3.6 µM; shares compounds with NPY Y2 blocker; cell-based NPY-Y1 antagonism counterscreen; in the data active = inhibition above about 20%;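 also: cells challenged with NPY then isoproterenol with cAMP sensed through a CNG channel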
NPY2 antag conf – confirmation of human neuropeptide Y receptor Y2 antagonists; shares compounds with NPY Y2 blocker; HEK293 NPY-Y2 CNG channel, membrane potential fluorescence; inhibition, % at 2.8 µM; actives 32% (n = 710);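 active = mean inhibition of triplicate wells above the hit cutoff set in the primary screen, cut at about 17% in these data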
Each line names hits and unclear results; the compound was inactive in the other large screens (follow-up assays come after a bar, where shown).

CCOC(=O)C1=C(N)Oc2c(oc(CO)cc2=O)C1c1ccccc1 (configuration not stated)	none (no result: NPY Y2 blocker)
C=CCOC(=O)C1C(=O)CC(C)(O)C(C(=O)OCC=C)C1c1ccc(OCC)cc1 (configuration not stated)	NPY Y2 blocker 22 | NPY1 antag ctr inactive | NPY2 antag conf inactive
c1coc(Cn2c(-c3ccco3)nc3ccccc32)c1	none
CC1=CC(C)(C)N(S(=O)(=O)c2ccc(C)cc2)c2ccc(C)cc21	NPY Y2 blocker 21 | NPY1 antag ctr 24 | NPY2 antag conf 20
NNC(=O)c1ncoc1-c1ccc(Cl)cc1	none (no result: NPY-Y1 antag, NPY Y2 blocker)
O=C(NCCN1CCOCC1)c1cccn2c(=O)c3c4c(sc3nc12)CCCC4	none (no result: NPY-Y1 antag, NPY Y2 blocker)
Cc1ccc(Oc2nc(CN3CCOCC3)nc3sc4c(c23)CCC(C)C4)cc1 (configuration not stated)	NPY Y2 blocker 22 | NPY1 antag ctr 29 | NPY2 antag conf 30
c1ccc(-c2nc(CSc3nnc(-c4cccs4)o3)cs2)cc1	NPY Y2 blocker 20 | NPY1 antag ctr inactive | NPY2 antag conf 20
CCCCc1nnc(NC(=O)C(C)Sc2nc(C)cc(=O)[nH]2)s1 (configuration not stated)	NPY Y2 blocker 20 | NPY1 antag ctr inactive | NPY2 antag conf inactive
O=C(C1CCN(Cc2ccc(Cl)cc2)CC1)N1CCN(C(c2ccccc2)c2ccccc2)CC1	NPY Y2 blocker 20 | NPY1 antag ctr inactive | NPY2 antag conf 32
N#CC(C#N)=C1C=CC=CN1/C(=C\c1ccco1)C(=O)c1ccc(Cl)cc1	NPY Y2 blocker 18 | NPY1 antag ctr inactive | NPY2 antag conf 83
Clc1cccc(Cl)c1CSc1cc2c(nn1)-c1ccccc1CC2	none
Cc1cccc(N2CCN(CC(=O)Nc3ccccc3[N+](=O)[O-])CC2)c1C	NPY Y2 blocker 38 | NPY1 antag ctr inactive | NPY2 antag conf inactive
Cc1cc(NC(=O)CSc2nccn2C)no1	none (no result: NPY Y2 blocker)
O=C(COC(=O)c1c2c(nc3ccccc13)CCCCC2)NCc1ccc2c(c1)OCO2	NPY Y2 blocker 25 | NPY1 antag ctr 23 | NPY2 antag conf inactive
CSCc1ccc(C(=O)Nc2ccc(C(N)=O)cc2)cc1	none (no result: NPY Y2 blocker)
COCCOC(=O)c1[nH]c2c(c1C)C(=O)CC(c1cccs1)C2 (configuration not stated)	none (no result: NPY Y2 blocker)
Cc1cc(C)cc(NC(=O)CSc2nc(CSc3ccc(Cl)cc3)cc(=O)[nH]2)c1	none (no result: NPY-Y1 antag, NPY Y2 blocker)
CCOc1cccc(C(=O)NC(=S)Nc2ccc(Cl)cc2C(=O)O)c1	none (no result: NPY Y2 blocker)
O=C(Cc1n[nH]c(=O)c2ccccc12)OCC(=O)c1ccc2c(c1)OCCO2	none
Cc1cc([N+](=O)[O-])cc(C)c1OCC(=O)N/N=C/c1ccc(OC(=O)c2ccccc2)cc1	NPY Y2 blocker 20 | NPY1 antag ctr inactive | NPY2 antag conf inactive
CCCOc1ccc(Br)cc1/C=N/O	NPY Y2 blocker 18 | NPY1 antag ctr 21 | NPY2 antag conf inactive
COc1ccc(N2CCN(C(=O)CCc3ccc(S(=O)(=O)NC(C)(C)C)cc3)CC2)cc1	none (no result: NPY-Y1 antag, NPY Y2 blocker)
O=C(NC1CCCCC1)c1cnn2c(C(F)(F)F)cc(-c3ccco3)nc12	NPY Y2 blocker 19.0 | NPY1 antag ctr inactive | NPY2 antag conf inactive
N/C(=N\OC(=O)Cc1cccs1)c1ccc(Br)cc1	none
CC1(C(=O)NCc2ccc(Cl)c(Cl)c2)Oc2ccccc2NC1=O (configuration not stated)	none (no result: NPY Y2 blocker)
Cc1ccc(S(=O)(=O)N2CC3CCCC2C3)cc1 (configuration not stated)	none (no result: NPY-Y1 antag, NPY Y2 blocker)
CCCCOC(=O)Nc1ccc(C(=O)OCCC)cc1	none
Cc1ccccc1C(=O)c1cccn1CC(=O)NCCN1CCN(c2cccc(C)c2C)CC1	NPY Y2 blocker 21.4 | NPY1 antag ctr inactive | NPY2 antag conf 24.6
Fc1cccc(CSc2ccc(-c3ccc4c(c3)OCO4)nn2)c1	NPY Y2 blocker 18.8 | NPY1 antag ctr inactive | NPY2 antag conf inactive
O=C(COC(=O)c1ccc(-c2ccccc2)cc1)Nc1ccccc1-c1ccccc1	NPY Y2 blocker 31 | NPY1 antag ctr inactive | NPY2 antag conf 19
Cc1ccc(Nc2nc(N)nc(CSc3nc(C)cc(C)n3)n2)cc1	NPY Y2 blocker 29 | NPY1 antag ctr inactive | NPY2 antag conf inactive
N/C(=N\OC(=O)COc1ccccc1Cl)c1ccc(Cl)cc1	NPY Y2 blocker 18 | NPY1 antag ctr inactive | NPY2 antag conf inactive
O=C(c1ccccc1)N(Cc1cccnc1)C1(C(=O)Nc2ccccc2)CCCCC1	NPY Y2 blocker 19 | NPY1 antag ctr inactive | NPY2 antag conf inactive
Cc1cccc2sc(N(CCCN(C)C)C(=O)COc3ccc(Cl)cc3)nc12	none (no result: NPY Y2 blocker)
O=C(C(Sc1ccccc1)c1ccccc1)N1CCN(c2ccccc2)CC1 (configuration not stated)	NPY Y2 blocker 19 | NPY1 antag ctr inactive | NPY2 antag conf inactive
Cc1ccc(Cn2c(=O)c3ccccc3n3nc(C)cc23)cc1	none (no result: NPY Y2 blocker)
CCCCOn1c(C)c(C(=O)OCC)c2c3no[n+]([O-])c3ccc21	none
CC(=O)c1cc(CC=C(C)C)c(O)c(CC=C(C)C)c1O	NPY Y2 blocker 25 | NPY1 antag ctr inactive | NPY2 antag conf inactive
CCOC(=O)Cn1c(S(=O)(=O)Cc2cccc(F)c2)nc(-c2ccccc2)c1-c1ccccc1	NPY Y2 blocker 19.3 | NPY1 antag ctr inactive | NPY2 antag conf inactive
Oc1ccccc1CNc1ccc(Br)cn1	NPY Y2 blocker 151 | NPY1 antag ctr 26 | NPY2 antag conf 52
COc1cc(NC(=O)c2cnn3c(C(F)F)cc(C4CC4)nc23)c(OC)cc1Cl	none (no result: NPY Y2 blocker)
COc1cccc(-c2nc(-c3ccc(NC(=O)Cc4ccccc4OC)cc3)no2)c1	NPY Y2 blocker 23.0 | NPY1 antag ctr inactive | NPY2 antag conf 115.2
Cc1cc(C)n(-c2nc(Nc3ccccc3C(F)(F)F)nc(-n3nc(C)cc3C)n2)n1	NPY Y2 blocker 19 | NPY1 antag ctr inactive | NPY2 antag conf inactive
O=C(c1ccccc1)c1ccc(OCCCCN2CCCCC2)cc1	none
O=C(CCN1C(=O)c2ccc([N+](=O)[O-])cc2C1=O)Nc1ccccc1C(=O)O	none (no result: NPY-Y1 antag, NPY Y2 blocker)
O=C(NCc1ccco1)NC1CCCCC1	none
CCN1CCN(c2ccc(S(=O)(=O)N3CCCCC3)cc2NC(=O)c2ccc(F)cc2)CC1	NPY Y2 blocker 18.4 | NPY1 antag ctr inactive | NPY2 antag conf inactive
CCC(C)(C(=O)NC1CCCCC1)N(Cc1ccco1)C(=O)c1ccccn1 (configuration not stated)	NPY Y2 blocker 17 | NPY1 antag ctr inactive | NPY2 antag conf inactive
CCCCc1nc2ccccc2c(N)c1CCC (tested in a mixture with another compound)	NPY Y2 blocker 18 | NPY1 antag ctr inactive | NPY2 antag conf inactive
COc1ccc(NC(=O)CSc2nc3ccccc3c(=O)n2CCCN2CCCCC2)c(OC)c1	NPY Y2 blocker 24 | NPY1 antag ctr inactive | NPY2 antag conf 20

Compound activity from PubChem.
